Test results as given in paper PMC5828885 (The Journal of investigative dermatology, 2017).

Key:
[1] = LogP and LogD determination, 1-octanol/phosphate buffer partitioning; format: physicochemical
Procedure, shortened: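 Shake-flask partitioning in phosphate buffer pH 3/1-octanol 1:1 (v/v) at 25°C, thermostatted water bath, magnetic stirring for 24 h to equilibrate. Compound was introduced in organic solvent at maximum solubility. Both layers were assayed spectrophotometrically at 285nm against a standard curve. The apparent partition coefficient was converted to LogP and LogD (pH 7.4) by published equations.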

[2] = In vitro assay for HCl salt precipitation in simulated lysosomal conditions; format: physicochemical; details: for Solubility behaviour in solution A (no chloride): compared with DMSO; for Precipitates by brightfield and Cy5 fluorescence microscopy in solution B: pH 4.5, 100mM chloride
Procedure, shortened: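 Lysosome-mimic buffers: 10mM sodium acetate pH 4.5 with 10mM CTAB (Solution A), plus 100mM NaCl (Solution B). A 7mM DMSO stock was added 1:100 into each buffer and shaken 2.5 h at varying speeds. Absorbance at 285nm was read against a buffer-plus-DMSO baseline; a decrease was taken as precipitation. Precipitate was imaged by brightfield and Cy5 fluorescence microscopy.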

mice [3] = format: in vivo, mice (Balb/c and C57BL/6); details: 10mg/kg/day, 3-4 weeks; for Skin pigmentation (visual): mice, drug powder feed diet; for Skin pigmentation (OD values, 480nm and 535nm filters): mouse ears, n=3, p<0.01 vs untreated
Procedure, shortened: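 Balb/c and C57BL/6 mice, 4-5 weeks old, fed ad libitum a drug powder diet targeting an oral dose equivalent of 10mg/kg/day for 3-4 weeks; untreated mice as controls. Ears were photographed by phone camera through single-band bandpass filters (480, 535, 623nm), flash/HDR off, no editing filters. Reflectance was quantified by image analysis (drug powder n=7, untreated n=3); one-way ANOVA, Tukey's HSD.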

mice [4] = test: Multi-parameter microscopic imaging of tissue cryosections for CLDIs; format: in vivo, mice (Balb/c and C57BL/6); details: 10mg/kg/day, 3-4 weeks
Procedure, shortened: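 Mice (4-5 weeks old) received a 10mg/kg/day-equivalent drug diet for 3-4 weeks, then were CO2-euthanized. Liver, spleen and ears were washed in cold PBS, embedded in OCT, frozen at -80°C and cryosectioned at 5 μm. Sections were imaged by brightfield, Cy5 fluorescence and LC-PolScope polarization (dichroism, 623nm-filtered illumination) and compared with untreated tissue.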

[5] = Quantification of CFZ in tissues of treated mice; format: in vivo, mice (Balb/c and C57BL/6); details: 10mg/kg/day oral, 3-4 weeks
Procedure, shortened: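 4–5-week-old mice fed the test compound ad libitum in powdered chow; liver, spleen and ears (skin) harvested and rinsed in cold PBS. Tissue homogenized (sonication, or mechanical for ear) in RIPA with protease inhibitors, spun 15000 rpm, 4°C, 5 min. Supernatant extracted with xylenes, then 9M H2SO4 (each triplicate). A540−A750 against a 9M H2SO4 standard curve, normalized to organ weight.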

patients = details: leprosy or MDR-TB patients; ref Maia et al., 2013, Tang et al., 2015; cited from earlier work
[6] = ref Baik et al., 2013; cited from earlier work
[7] = pH 4.5, 10 mM CTAB, 100mM chloride

SMILES | logP at 24 h ([1]; 1-octanol/phosphate buffer 1:1 (v/v), pH 3) | logD at 24 h ([1]; 1-octanol/phosphate buffer, pH 7.4) | Decrease in absorbance (285nm) in solution B [2, 7] [fold] | Precipitation as hydrochloride salt in solution B [2, 7] | Solubility behaviour in solution A (no chloride) ([2]; pH 4.5, 10 mM CTAB) | Precipitates by brightfield and Cy5 fluorescence microscopy in solution B [2] | Skin pigmentation (visual) (mice [3]) | Skin pigmentation (OD values, 480nm and 535nm filters) (mice [3]) | CLDIs in skin sections (mice [4]) | CLDIs in liver and spleen (mice [4]; brightfield, fluorescence, diattenuation) | Tissue concentration of the drug in skin ([5]; n=3, mean ± SD) [mg/g] | Tissue concentration of the drug in liver ([5]; n=4, mean ± SD) [mg/g] | Tissue concentration of the drug in spleen ([5]; n=4, mean ± SD) [mg/g] | Patients with skin pigmentation (patients) | Concentration found in adipose tissue [6] [mgCFZ/gFat] | LogP ([1]; 1-octanol/phosphate buffer pH 3, 25°C, 24 hours, mean, n=3) | LogD @ pH 7.4 ([1]; pH 7.4, from the apparent partition coefficient, 25°C, mean, n=3) | CLDIs accumulation in all tissues (mice [4]; liver, spleen, skin)
CC(C)/N=c1\cc2n(-c3ccc(Cl)cc3)c3ccccc3nc-2cc1Nc1ccc(Cl)cc1 [CFZ, Clofazimine] | 7.66 | 5.76 | 4 | precipitates out as hydrochloride salt | remained soluble | precipitates as a HCl salt form | visually evident | significantly higher than the untreated group | did not contain CLDIs | CLDIs were observed | 0.16 ± 0.04 | 2.37 ± 0.62 | 4.34 ± 0.41 | more than 94% | 0.74 |  |  | 
OCCN=c1cc2n(-c3ccc(Cl)cc3)c3ccccc3nc-2cc1Nc1ccc(Cl)cc1 [compound 568] |  |  |  | remains in solution | remained soluble | no precipitates were observed | visually evident | identical level of pigmentation as CFZ treated mice |  |  |  |  |  |  |  | 6.69 ^2 | 5.42 ^3 | no evidence of CLDIs accumulation
